KCNK3 block = human KCNK3 channel inhibition, primary screen | O14649 | CHO-KCNK3 thallium flux, FluxOR fluorescence; active compounds read low | B-score at 10 µM | hit rate 0.84% among 340,000 | AID 602410;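 active = B-score under library mean minus 4 SD, starting fluorescence ratio at most library mean plus 5 SD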;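 also: more negative B-score means stronger inhibition of thallium flux through KCNK3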
Target sequence (O14649 whole entry, looked up): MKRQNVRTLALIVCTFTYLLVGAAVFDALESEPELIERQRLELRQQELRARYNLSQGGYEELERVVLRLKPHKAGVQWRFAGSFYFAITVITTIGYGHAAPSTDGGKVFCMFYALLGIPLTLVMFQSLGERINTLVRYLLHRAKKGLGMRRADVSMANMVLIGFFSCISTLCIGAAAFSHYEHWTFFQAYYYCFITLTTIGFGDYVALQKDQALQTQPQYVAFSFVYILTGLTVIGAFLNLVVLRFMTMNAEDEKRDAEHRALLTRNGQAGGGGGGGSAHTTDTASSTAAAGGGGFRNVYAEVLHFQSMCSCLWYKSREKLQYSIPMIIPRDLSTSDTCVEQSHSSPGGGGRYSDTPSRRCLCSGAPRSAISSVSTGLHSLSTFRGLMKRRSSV
PHOSPHO1 block = blocks human PHOSPHO1 phosphatase activity. AID 1565. Q8TCT1. recombinant PHOSPHO1, absorbance phosphatase assay. hit rate 1.1% among 290,000. inhibition, % at 13.3 µM; in the data active = inhibition above about 60%
Target sequence (Q8TCT1 whole entry, looked up): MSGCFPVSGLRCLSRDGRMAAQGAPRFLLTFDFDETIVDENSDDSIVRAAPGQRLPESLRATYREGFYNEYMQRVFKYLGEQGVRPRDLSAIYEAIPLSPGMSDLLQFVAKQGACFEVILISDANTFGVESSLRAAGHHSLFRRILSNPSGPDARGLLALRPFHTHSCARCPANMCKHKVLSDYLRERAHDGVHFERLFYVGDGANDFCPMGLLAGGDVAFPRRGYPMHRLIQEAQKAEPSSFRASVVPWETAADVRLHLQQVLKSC
KCNQ1 inh = blocks the human KCNQ1 potassium channel; P51787; CHO-K1 KCNQ1, FluxOR thallium flux fluorescence; active compounds read high; B-score at 10 µM; hit rate 1.3% among 310,000; AID 2642;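 active = compounds whose thallium flux B-score, printed positive for inhibition, exceeds three library SD while starting fluorescence stays within three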;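 also: channel opened by potassium depolarization with thallium stimulus after 20 min compound exposure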
KCNQ1 act = potentiates or activates the human KCNQ1 potassium channel; B-score at 10 µM; hit rate 0.35% among 310,000; CHO-K1 KCNQ1, thallium flux FluxOR fluorescence; active compounds read high;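 active = fluorescence ratio B-score, a plate-corrected score, at least three library SD, with initial intensity B-score within 5 SD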
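Material: CHO-K1 cells stably expressing KCNQ1. Medium: assay buffer for compound exposure, DMSO matched across wells. Reagent: K+/Tl+ depolarizing stimulus. Compound dosing: single-concentration screen. Times: 37 °C overnight plating, 90-min dark dye load, 20-min compound pretreatment. Technique: FluxOR Tl+ flux fluorescence.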
KCNK9 block = blocks the human KCNK9 two-pore domain potassium channel | Q9NPC2 | HEK293 KCNK9, FluxOR thallium flux fluorescence; active compounds read low | B-score at 10 µM | hit rate 1.2% among 310,000 | AID 488922;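 active = ratio B-score over 3 SD below the library mean, with starting fluorescence within 5 SD of its mean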;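 also: negative B-score means less thallium flux so channel inhibition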
hERG rescue = compounds protecting human hERG from proarrhythmic drug block. Q12809. CHO-hERG, FluxOR thallium flux, dofetilide IC70 present. activation (rescue from dofetilide block), less the hit threshold, % at 10 µM. hit rate 0.51% among 310,000;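 active = activation above the mean of controls blocked by dofetilide plus 5 SD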;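 also: thallium influx through hERG after potassium depolarization seen as dye fluorescence rise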
KCNK9 inh conf = confirmation of human KCNK9 potassium channel inhibitors; inhibition, % at 10 µM; shares compounds with KCNK9 block; hit rate 43% among 4,900; HEK293 KCNK9 cells, FluxOR thallium flux fluorescence;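 active = thallium signal inhibited by more than 5 SD of the compound-free buffer control wells, on both duplicate plates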
Kir2-1 spec = tests whether KCNK9 modulators also affect mouse Kir2.1; shares compounds with KCNK9 block; Kir2.1 cells, FluxOR thallium flux fluorescence; inhibition, % at 10 µM; hit rate 4% among 4,900; AID 492993;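 active = thallium signal drop more than 5 SD beyond the mean of the no-compound control wells, seen in both duplicate plates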;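 also: signal is fluorescence rise after thallium addition divided by baseline fluorescence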
HEK293 Tl ctr = second counter-screen for KCNK9 modulators: effect in non-induced cells; AID 492997; non-induced KCNK9-HEK293, FluxOR thallium flux; hit rate 40% among 4,900; inhibition, % at 10 µM; shares compounds with KCNK9 block;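 active = thallium signal drop beyond 5 SD of the untreated control mean, on both duplicate plates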
Large screens that a line does not name were inactive (follow-up assays come after a bar, where shown). A selection: hits, their analogues and other compounds. The true share with any hit is near 4%.

Cc1ccc(N2CCN(CCc3nc4cc(NC(=O)c5ccco5)ccc4n3C)CC2)cc1	none
CCCCn1c(=O)[nH]c(=O)c2c1nc(-c1ccccn1)n2CC	none
COCCCn1c(=O)c2ccccc2n(Cc2cccc(C)c2)c1=O	none
CN(C)S(=O)(=O)N1CCN(Cc2ccccc2)CC1	none
Cc1[nH]c2ccccc2c1CC#N	none
Cc1ccc(C(=O)Nc2ccccc2-c2ccccc2)cc1S(=O)(=O)Nc1cccc(C)c1C	KCNK3 block -11, KCNQ1 inh 6, KCNK9 block -9.4 | KCNK9 inh conf 40% | Kir2-1 spec inactive | HEK293 Tl ctr 42%
O=C(c1ccccc1O)N1CCOCC1	none
COc1cc2c(cc1OC)/C(=C/C(=O)c1ccc([N+](=O)[O-])c(C)c1)NCC2	none
Cc1ccc(-c2csc3nc(SCC(=O)N(C)C)n(Cc4ccccc4)c(=O)c23)cc1	KCNK9 block -9.5 | KCNK9 inh conf 50% | Kir2-1 spec inactive | HEK293 Tl ctr 28%
Cc1ccc2oc(C(=O)N(Cc3ccccc3)C3CCS(=O)(=O)C3)c(C)c2c1 (stereo unspecified)	none (no result: PHOSPHO1 block)
O=C(c1ccc2c(=O)n(C3CCCC3)c(=S)[nH]c2c1)N1CCN(C2CCCCC2)CC1	none
CN(C[C@H](Cc1ccccc1)N(C[C@@H](Cc1cccc2ccccc12)N(CCc1ccccc1)N=O)N=O)N=O	KCNK9 block -8.5 | KCNK9 inh conf inactive | Kir2-1 spec inactive | HEK293 Tl ctr 38%
COc1ccc(-n2c(SCC(=O)Nc3ccc4c(c3)OCO4)nc3ccccc3c2=O)cc1	KCNK9 block -9.3 | KCNK9 inh conf 38% | Kir2-1 spec inactive | HEK293 Tl ctr 36%
CCOc1ccc(C2=C(C=Nc3c(C)n(C)n(-c4ccccc4)c3=O)C(c3ccc(F)cc3)c3ccccc3O2)cc1 (stereo unspecified)	none | KCNK9 inh conf inactive | Kir2-1 spec inactive | HEK293 Tl ctr inactive
CCN(CC(=O)NC(=O)NCc1ccccc1)Cc1ccccc1	none | KCNK9 inh conf inactive | Kir2-1 spec inactive | HEK293 Tl ctr 26%
O=S(=O)(c1ccc(Oc2ccc(Br)cc2)cc1)N1CCOCC1	none | KCNK9 inh conf inactive | Kir2-1 spec inactive | HEK293 Tl ctr inactive
Cc1cccc2sc(N(CCCN(C)C)C(=O)c3ccc(C(=O)c4ccccc4)cc3)nc12	none | KCNK9 inh conf inactive | Kir2-1 spec inactive | HEK293 Tl ctr inactive
CCNC(=O)NS(=O)(=O)c1cnccc1Nc1cccc(Cl)c1	none
COc1cc(/C=N/NC(=O)c2cc(-c3cccs3)nc3ccccc23)ccc1O	none
COc1cc(C)ccc1OCCOCCOc1c(C)cc(C)cc1Br	none | KCNK9 inh conf inactive | Kir2-1 spec inactive | HEK293 Tl ctr inactive
COc1cccc2cc(-c3cc(=O)oc4ccc(O)cc34)oc12	none
CCCCn1nnc(NC(=S)NC(=O)c2ccc(OCC)c([N+](=O)[O-])c2)n1	none
CC1CCN(C(=O)CCC(=O)N2CC(C)Oc3ccccc32)CC1 (stereo unspecified)	none
CNC[C@H](O)c1cccc(O)c1	none
Cc1cc(N/N=C/c2ccc(Cl)cc2Cl)nc(NCc2ccccc2)n1	none | KCNK9 inh conf inactive | Kir2-1 spec inactive | HEK293 Tl ctr inactive
Cc1nnsc1C(=O)NNC(=O)Nc1ccccc1	none
Cc1ccc([N+](=O)[O-])c(OCCN2CCc3ccccc3C2)c1	none | KCNK9 inh conf inactive | Kir2-1 spec inactive | HEK293 Tl ctr inactive
Cc1ccccc1NC(=O)C(c1ccccc1)C1CCCC1 (stereo unspecified)	none
CC(C)Cn1c(=O)c2c(nc3n2CCCN3CCc2ccccc2)n(C)c1=O	KCNK9 block -8.58 | KCNK9 inh conf 45.5% | Kir2-1 spec inactive | HEK293 Tl ctr inactive
Cc1ccc(N=C2CSC(=O)N2)cc1	none
Cc1ccc(O)c(C(=O)CC(=O)c2ccc(C(C)(C)C)cc2)c1	none | KCNK9 inh conf inactive | Kir2-1 spec inactive | HEK293 Tl ctr inactive
CC(C)OCCCNC(=O)c1ccc(NC(=O)C2CCCO2)cc1 (stereo unspecified)	none
CCOC(=O)c1ccc(N2C(=O)c3n[nH]c(C)c3C2c2cccnc2)cc1 (stereo unspecified)	none
O=c1[nH]c(C(F)(F)F)nc2ccccc12	none
CCOC(=O)c1c(C)nc(C)c(C(=O)OCC)c1-c1ccco1	none
COc1ccc(CCNc2oc(Cc3cccc4ccccc34)nc2C#N)cc1OC	KCNK9 block -8.23 | KCNK9 inh conf 40.5% | Kir2-1 spec 37.0% | HEK293 Tl ctr 27.0%
COc1ccc(Br)cc1/C=C(\C(=O)O)c1ccc(S(=O)(=O)N2CCCC2)s1	none (no result: PHOSPHO1 block, KCNQ1 inh, KCNQ1 act, KCNK9 block, hERG rescue)
COc1cc(C2C(C#N)=C(N)Oc3cc(N(C)C)ccc32)cc2c1OCO2 (stereo unspecified)	KCNK9 block -8.6 | KCNK9 inh conf 34% | Kir2-1 spec inactive | HEK293 Tl ctr 54%
C=CCOc1ccccc1CN1CCC(Cc2ccccc2)CC1	none (no result: PHOSPHO1 block) | KCNK9 inh conf inactive | Kir2-1 spec inactive | HEK293 Tl ctr inactive
COC(=O)CCCC(=O)N1CCCC(C(=O)c2ccc(OC)cc2C)C1 (stereo unspecified)	none | KCNK9 inh conf inactive | Kir2-1 spec inactive | HEK293 Tl ctr inactive
O=c1c2ccccc2nc(/C=C/c2cccnc2)n1CCc1ccccc1	KCNK9 block -9.3 | KCNK9 inh conf inactive | Kir2-1 spec inactive | HEK293 Tl ctr 27%
COc1ccc(CNCCS(=O)(=O)NC2CCCCC2)cc1	none (no result: PHOSPHO1 block, KCNQ1 inh, KCNQ1 act, KCNK9 block, hERG rescue)
Oc1ccccc1C1=Nc2ccccc2N=C(c2cccs2)C1	KCNK9 block -10.1 | KCNK9 inh conf 42.5% | Kir2-1 spec inactive | HEK293 Tl ctr 34.0%
CC(=O)N1c2ccccc2C(=O)C1N(C)c1ccc(C)cc1 (stereo unspecified)	none
O=C(Cc1csc(NC(=O)Nc2cccc(Cl)c2)n1)NCc1cccnc1	none (no result: PHOSPHO1 block)
COc1ccc(C2=CCC3CCCCN3C2)cc1OC (stereo unspecified)	none (no result: PHOSPHO1 block, KCNQ1 inh, KCNQ1 act, KCNK9 block, hERG rescue)
